Assay results pooled from the literature.
Protocols differ between the studies behind these lines. In brackets after ≈: the same amount, converted by molar mass.

| Compound | assay | system | setting | measurement | value |
| --- | --- | --- | --- | --- | --- |
| O=C1C=C(N(Cc2ccc(Cl)nc2)CC(F)F)CO1 | – | water | pH 4 | solubility | 3200 µg/mL (≈ 11100 µM) |
| CC[C@H](C)[C@H](NC(=O)[C@H](CO)NC(=O)[C@H](CCCNC(=N)N)NC(C)=O)C(=O)N[C@H]1CSSC[C@@H](C(=O)N[C@H](C(N)=O)[C@@H](C)O)NC(=O)[C@H](CCCNC(=N)N)NC(=O)[C@H](Cc2c[nH]cn2)NC(=O)[C@H](Cc2cccc3ccccc23)NC(=O)CNC(=O)[C@H](Cc2c[nH]c3ccccc23)NC(=O)[C@H](CC(=O)O)NC(=O)[C@H](CCC(N)=O)NC(=O)[C@H](Cc2c[nH]c3ccccc23)NC(=O)[C@H](C(C)C)NC1=O | – | PBS | pH 7.4 | solubility | 390 µg/mL (≈ 197 µM) |
| Clc1ccc(CSc2nnc(-c3ccccn3)n2Cc2ccco2)cc1Cl | – | aqueous buffer | pH 7.4 | solubility | 0.14 µg/mL (≈ 0.335 µM) |
| Nc1ncc(-c2nc(N3CCOCC3)nc(N3CCOCC3)n2)c(C(F)F)n1 | shake flask | FaSSIF | 24 h | thermodynamic solubility | 7.6 µM |
| CCCc1ccc(-c2ccc([C@@H](CO)C(=O)N[C@H](C)c3ccccc3)cc2)cc1 | – | PBS | pH 7.4 | kinetic solubility | < 1 µM |
| CC[C@H](C)[C@H](NC(=O)[C@H](CO)NC(=O)[C@H](CCCNC(=N)N)NC(C)=O)C(=O)N[C@H]1CSSC[C@@H](C(=O)N[C@H](C(N)=O)[C@@H](C)O)NC(=O)[C@H](CCCNC(=N)N)NC(=O)[C@H](Cc2c[nH]cn2)NC(=O)[C@H](C)NC(=O)CNC(=O)[C@H](Cc2c[nH]c3ccccc23)NC(=O)[C@H](CC(=O)O)NC(=O)[C@H](CCC(N)=O)NC(=O)[C@H](Cc2cccc3ccccc23)NC(=O)[C@H](C(C)C)NC1=O | – | PBS | pH 7.4 | solubility | 2110 µg/mL (≈ 1130 µM) |
| C#Cc1ccc2c(c1)C(c1ccccn1)=NCc1c(-c3cnco3)ncn1-2 | – | water | 90 min, 37 °C | kinetic solubility | 517 µg/mL |
| OC(c1ccc(F)cc1)C(F)(F)CCN1CCC(O)(c2ccc(Cl)cc2)CC1 (racemic) | – | PBS | 2 h, pH 7.4, 25 °C | kinetic solubility | 3.4 µM |
| CC(=O)N[C@@H](CC(N)=O)C(=O)N[C@@H](CC(N)=O)C(=O)N[C@@H](CC(C)C)C(=O)N[C@H]1CSSC[C@@H](C(=O)N[C@H](C(N)=O)[C@@H](C)O)NC(=O)[C@H](CCCNC(=N)N)NC(=O)[C@H](Cc2c[nH]cn2)NC(=O)[C@H](Cc2cccc3ccccc23)NC(=O)CNC(=O)[C@H](Cc2c[nH]c3ccccc23)NC(=O)[C@H](CC(=O)O)NC(=O)[C@H](CCC(N)=O)NC(=O)[C@H](Cc2c[nH]c3ccccc23)NC(=O)[C@H](C(C)C)NC1=O | – | PBS | pH 7.4 | solubility | 270 µg/mL (≈ 137 µM) |
| CC(C)CCC[C@@H](C)[C@H]1CC[C@H]2[C@@H]3CC=C4C[C@@H](OCCCNC(=O)CCC(=O)NCCCC[C@H](NC(=O)[C@H]5CCCN5C(=O)[C@H](CCC(=O)O)NC(=O)[C@H](C)NC(=O)[C@@H](NC(=O)C[C@H](O)[C@H](CC(C)C)NC(=O)[C@H](CC(N)=O)NC(=O)[C@@H](NC(=O)[C@@H](N)CCC(=O)O)C(C)C)C(C)C)C(N)=O)CC[C@]4(C)[C@H]3CC[C@]12C | – | aqueous buffer | pH 6.5 | thermodynamic solubility | > 3000 µg/mL |
